The pIC50 is −log10 of the IC50, conventionally taken in molar units.

Assay [1] deals with T1, Tyrosine-protein phosphatase non-receptor type 1 (Homo sapiens, UniProt P18031).
T1 sequence (P18031 whole entry): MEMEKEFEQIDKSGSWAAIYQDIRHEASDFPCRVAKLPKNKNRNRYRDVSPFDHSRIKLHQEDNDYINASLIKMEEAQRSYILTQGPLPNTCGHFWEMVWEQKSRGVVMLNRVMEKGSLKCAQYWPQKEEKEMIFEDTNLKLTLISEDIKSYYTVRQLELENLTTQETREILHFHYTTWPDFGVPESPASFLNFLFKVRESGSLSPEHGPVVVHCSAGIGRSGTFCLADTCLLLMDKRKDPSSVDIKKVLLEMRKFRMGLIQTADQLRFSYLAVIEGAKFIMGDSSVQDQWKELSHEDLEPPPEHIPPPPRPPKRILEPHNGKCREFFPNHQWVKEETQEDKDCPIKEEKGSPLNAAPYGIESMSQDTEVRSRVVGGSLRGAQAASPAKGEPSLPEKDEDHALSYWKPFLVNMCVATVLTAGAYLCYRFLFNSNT
The assay can be described thus: Inhibition of PTP1B by pNPP assay.

Assay [2] addresses T2, Tyrosine-protein phosphatase non-receptor type 2 (Homo sapiens, UniProt P17706).
T2 sequence (P17706 whole entry): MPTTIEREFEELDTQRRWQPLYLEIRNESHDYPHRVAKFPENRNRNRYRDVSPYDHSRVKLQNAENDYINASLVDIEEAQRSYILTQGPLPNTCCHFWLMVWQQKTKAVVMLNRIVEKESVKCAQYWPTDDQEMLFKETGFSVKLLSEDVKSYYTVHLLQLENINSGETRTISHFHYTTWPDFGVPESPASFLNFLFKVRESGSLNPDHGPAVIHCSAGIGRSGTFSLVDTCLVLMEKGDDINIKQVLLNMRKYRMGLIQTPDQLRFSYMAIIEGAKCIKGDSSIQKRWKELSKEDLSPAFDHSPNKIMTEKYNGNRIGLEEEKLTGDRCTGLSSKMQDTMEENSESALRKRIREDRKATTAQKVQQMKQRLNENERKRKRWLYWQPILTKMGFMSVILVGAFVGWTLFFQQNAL
The assay can be described thus: Inhibition of TCPTP by pNPP assay.

Assay [3] deals with Tyrosine-protein phosphatase non-receptor type 6 (Homo sapiens, UniProt P29350). The assay can be described thus: Inhibition of human recombinant SHP1.
Assay [4] has as its target Receptor-type tyrosine-protein phosphatase alpha (Homo sapiens, UniProt P18433). The assay can be described thus: Inhibition of human recombinant PTPalpha.
Assay [5] relates to L6. Put plainly: Increase in glucose uptake in rat L6 cells after 3 hrs in absence of insulin. Format: functional, cell-based. In short, it runs like this:
(§1)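 Rat L6 myoblasts grown in α-DMEM with 10% FBS at 37 °C under 5% CO2, then differentiated in α-DMEM with 2% FBS. Used as myotubes on day 5 after 2 h serum-free starvation (0.2% BSA). Compound at 250 nM–2 µM for 3 h without insulin. 2-Deoxy[1,2-3H]glucose uptake measured over 10 min in HEPES saline, pH 7.4, 0.1 mM glucose. Lysate counts normalised to protein, given as % of basal/0.2% DMSO cells.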

Assay [6] has as its target Receptor-type tyrosine-protein phosphatase F (Homo sapiens, UniProt P10586). The assay can be described thus: Inhibition of human recombinant LAR.
The nature of assay [7]: Selectivity for PTP1B to human recombinant SHP1.
In assay [8] the target is RAC-alpha serine/threonine-protein kinase (Homo sapiens) (UniProt P31749). Put plainly: Increase in human Akt phosphorylation expressed in CHO cells. Format: cell-based. A digest of the protocol:
(§2)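 CHO cells stably carrying human insulin receptor were grown near-confluent, then starved 2 h in serum-free Ham's F-12. Compound was given for 3 h, followed by 10 nM insulin for 10 min. Lysates were run on 8% SDS-PAGE and western blotted for phospho-IR (Tyr1162/1163), phospho-Akt (Ser473) and β-actin, with ECL detection.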

Assay [9] deals with Insulin receptor (Homo sapiens) (UniProt P06213). Put plainly: Increase in human IRbeta phosphorylation expressed in CHO cells. Format: cell-based. A digest of the protocol:
as §2

Assay [10] has as its target Receptor-type tyrosine-protein phosphatase epsilon (Homo sapiens, UniProt P23469). The assay can be described thus: Inhibition of human recombinant PTPepsilon.
Assay [11] has as its system L6. Put plainly: Increase in glucose uptake in rat L6 cells at 1 uM after 3 hrs in presence of insulin relative to basal. Format: functional. Particulars: in the assay text read “after 2.5 hrs” for “after 3 hrs”. A digest of the protocol:
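Differentiated rat L6 myotubes (day 5) were serum-starved 2 h, exposed to 1.0 µM compound for 2.5 h, then stimulated 30 min with 1, 10 or 100 nM insulin. 2-Deoxy[1,2-3H]glucose uptake was read over 10 min (0.1 mM glucose, HEPES saline pH 7.4). Radioactivity from 0.1% Triton lysates was normalised to protein and expressed relative to basal/DMSO-treated cells.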

Assay [12] deals with L6. Put plainly: Increase in glucose uptake in rat L6 cells at 1 uM after 3 hrs in absence of insulin relative to basal. Format: functional. In short, it runs like this: as §1

pIC50: −log10 of the molar value. Calls of active or inactive are those of the source. The rule behind the calls is not given here.

Chain of Receptor-type tyrosine-protein phosphatase alpha (P18433 whole entry): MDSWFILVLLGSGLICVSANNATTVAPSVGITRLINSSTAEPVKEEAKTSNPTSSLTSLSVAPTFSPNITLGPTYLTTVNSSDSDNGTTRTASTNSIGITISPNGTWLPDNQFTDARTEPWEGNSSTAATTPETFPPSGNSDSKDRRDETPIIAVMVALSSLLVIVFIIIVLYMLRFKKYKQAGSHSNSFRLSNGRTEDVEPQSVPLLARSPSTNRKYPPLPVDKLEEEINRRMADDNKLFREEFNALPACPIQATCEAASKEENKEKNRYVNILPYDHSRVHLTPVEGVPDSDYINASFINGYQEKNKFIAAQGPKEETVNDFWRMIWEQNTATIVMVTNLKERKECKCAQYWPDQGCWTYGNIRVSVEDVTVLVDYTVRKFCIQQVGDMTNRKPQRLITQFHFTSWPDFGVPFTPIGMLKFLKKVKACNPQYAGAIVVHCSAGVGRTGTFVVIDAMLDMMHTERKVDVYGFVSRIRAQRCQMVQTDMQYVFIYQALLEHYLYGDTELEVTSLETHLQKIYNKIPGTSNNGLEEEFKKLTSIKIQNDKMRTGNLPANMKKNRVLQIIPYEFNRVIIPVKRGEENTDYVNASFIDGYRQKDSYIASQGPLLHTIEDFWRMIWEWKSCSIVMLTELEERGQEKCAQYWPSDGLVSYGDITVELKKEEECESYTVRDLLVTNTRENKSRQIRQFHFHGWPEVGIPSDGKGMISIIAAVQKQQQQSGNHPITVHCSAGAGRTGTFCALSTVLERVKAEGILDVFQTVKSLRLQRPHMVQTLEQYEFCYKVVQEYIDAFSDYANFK
Chain of Receptor-type tyrosine-protein phosphatase epsilon (P23469 whole entry): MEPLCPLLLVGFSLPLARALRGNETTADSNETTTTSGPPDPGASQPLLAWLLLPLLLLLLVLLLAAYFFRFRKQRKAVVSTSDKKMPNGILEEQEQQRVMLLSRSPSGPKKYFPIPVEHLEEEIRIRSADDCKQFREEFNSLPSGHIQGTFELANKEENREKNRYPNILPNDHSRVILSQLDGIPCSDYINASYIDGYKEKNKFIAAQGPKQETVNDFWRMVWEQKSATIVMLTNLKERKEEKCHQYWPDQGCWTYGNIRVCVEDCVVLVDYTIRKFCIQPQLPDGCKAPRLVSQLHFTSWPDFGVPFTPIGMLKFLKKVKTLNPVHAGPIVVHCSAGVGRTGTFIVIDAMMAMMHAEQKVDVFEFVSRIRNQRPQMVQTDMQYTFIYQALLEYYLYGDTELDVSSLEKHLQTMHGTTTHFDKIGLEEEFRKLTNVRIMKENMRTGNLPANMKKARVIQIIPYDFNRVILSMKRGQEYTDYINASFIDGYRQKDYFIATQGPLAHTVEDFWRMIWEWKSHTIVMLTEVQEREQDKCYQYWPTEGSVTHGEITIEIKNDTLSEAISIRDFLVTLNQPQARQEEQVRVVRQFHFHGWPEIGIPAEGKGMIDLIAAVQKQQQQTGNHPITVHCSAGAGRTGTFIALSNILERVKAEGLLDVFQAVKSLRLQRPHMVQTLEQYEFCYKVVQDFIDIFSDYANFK
Chain of Insulin receptor (Homo sapiens) (P06213 28-758 limits assumed): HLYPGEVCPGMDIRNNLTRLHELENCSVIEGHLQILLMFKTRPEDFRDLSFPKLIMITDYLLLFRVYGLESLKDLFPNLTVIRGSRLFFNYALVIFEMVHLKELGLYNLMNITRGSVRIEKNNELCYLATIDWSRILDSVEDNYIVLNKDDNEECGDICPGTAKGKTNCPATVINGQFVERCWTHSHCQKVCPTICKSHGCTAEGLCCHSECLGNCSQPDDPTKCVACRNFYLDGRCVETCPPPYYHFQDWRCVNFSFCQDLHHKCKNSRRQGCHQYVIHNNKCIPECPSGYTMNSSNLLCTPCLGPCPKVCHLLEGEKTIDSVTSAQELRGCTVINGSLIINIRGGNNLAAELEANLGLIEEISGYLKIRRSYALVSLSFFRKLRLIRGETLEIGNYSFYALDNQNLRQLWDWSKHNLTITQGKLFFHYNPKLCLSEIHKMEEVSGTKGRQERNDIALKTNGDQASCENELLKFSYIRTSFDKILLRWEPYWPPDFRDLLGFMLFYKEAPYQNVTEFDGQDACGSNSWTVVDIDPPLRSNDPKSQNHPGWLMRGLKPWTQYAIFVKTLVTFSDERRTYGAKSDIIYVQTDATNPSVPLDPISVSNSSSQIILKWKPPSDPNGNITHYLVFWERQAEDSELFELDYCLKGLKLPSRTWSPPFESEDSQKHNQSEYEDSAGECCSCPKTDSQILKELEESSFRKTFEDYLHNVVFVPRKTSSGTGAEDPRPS
Chain of Insulin receptor (Homo sapiens) (P06213 763-1382 limits assumed): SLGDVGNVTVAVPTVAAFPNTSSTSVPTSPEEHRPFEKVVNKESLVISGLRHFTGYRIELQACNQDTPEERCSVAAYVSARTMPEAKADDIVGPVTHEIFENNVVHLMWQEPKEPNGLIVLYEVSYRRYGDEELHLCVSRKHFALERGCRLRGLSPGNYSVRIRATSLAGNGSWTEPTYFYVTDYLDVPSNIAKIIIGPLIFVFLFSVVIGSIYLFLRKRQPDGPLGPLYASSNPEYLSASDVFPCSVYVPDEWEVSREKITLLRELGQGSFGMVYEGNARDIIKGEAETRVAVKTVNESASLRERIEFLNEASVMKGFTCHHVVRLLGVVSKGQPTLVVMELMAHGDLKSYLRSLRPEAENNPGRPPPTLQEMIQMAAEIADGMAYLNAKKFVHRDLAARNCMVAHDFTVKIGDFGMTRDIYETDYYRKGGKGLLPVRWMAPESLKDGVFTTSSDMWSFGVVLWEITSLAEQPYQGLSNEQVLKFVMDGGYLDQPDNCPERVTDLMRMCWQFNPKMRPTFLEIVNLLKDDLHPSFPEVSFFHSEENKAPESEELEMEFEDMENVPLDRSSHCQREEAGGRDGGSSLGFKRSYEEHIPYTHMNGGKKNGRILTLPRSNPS
Chain of Tyrosine-protein phosphatase non-receptor type 6 (P29350 whole entry): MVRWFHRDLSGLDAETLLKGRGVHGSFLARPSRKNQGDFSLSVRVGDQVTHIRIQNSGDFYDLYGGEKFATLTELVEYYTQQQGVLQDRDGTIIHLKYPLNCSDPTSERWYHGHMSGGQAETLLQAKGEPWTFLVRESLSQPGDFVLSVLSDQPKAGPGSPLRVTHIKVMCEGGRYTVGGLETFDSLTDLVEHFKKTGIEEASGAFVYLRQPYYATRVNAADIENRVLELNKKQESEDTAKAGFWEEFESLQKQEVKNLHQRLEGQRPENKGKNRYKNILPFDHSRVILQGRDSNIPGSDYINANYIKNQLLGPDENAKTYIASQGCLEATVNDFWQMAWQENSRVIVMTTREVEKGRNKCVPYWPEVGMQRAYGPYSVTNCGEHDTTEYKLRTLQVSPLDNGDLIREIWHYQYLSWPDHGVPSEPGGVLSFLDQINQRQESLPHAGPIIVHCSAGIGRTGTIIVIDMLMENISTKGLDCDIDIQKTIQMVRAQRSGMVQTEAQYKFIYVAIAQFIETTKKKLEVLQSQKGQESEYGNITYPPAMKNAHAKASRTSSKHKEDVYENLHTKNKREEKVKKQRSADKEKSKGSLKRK
Chain of RAC-alpha serine/threonine-protein kinase (Homo sapiens) (P31749 whole entry): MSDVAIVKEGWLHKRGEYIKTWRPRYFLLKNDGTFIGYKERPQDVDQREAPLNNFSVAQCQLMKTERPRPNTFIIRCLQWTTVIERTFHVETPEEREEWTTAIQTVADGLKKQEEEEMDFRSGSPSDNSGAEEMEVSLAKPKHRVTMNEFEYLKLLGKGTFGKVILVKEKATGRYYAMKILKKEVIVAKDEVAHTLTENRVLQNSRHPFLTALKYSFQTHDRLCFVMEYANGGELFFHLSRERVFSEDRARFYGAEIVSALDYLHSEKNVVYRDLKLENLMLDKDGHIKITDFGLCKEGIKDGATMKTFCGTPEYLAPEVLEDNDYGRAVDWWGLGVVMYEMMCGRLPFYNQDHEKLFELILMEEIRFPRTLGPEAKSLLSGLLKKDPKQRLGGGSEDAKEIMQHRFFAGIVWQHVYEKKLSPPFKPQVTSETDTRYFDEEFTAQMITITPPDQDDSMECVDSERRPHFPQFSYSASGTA

In the case of `CC1(C)CC[C@]2(CCCCC(=O)N[C@@H](Cc3ccccc3)C(=O)O)CC[C@]3(C)C(=CC[C@@H]4[C@@]5(C)CC[C@H](OCc6ccc(C(=O)O)cc6)C(C)(C)[C@@H]5CC[C@]43C)[C@@H]2C1`, the pIC50 in assay [1] is 6.82; in assay [2] it was 6.80; in assay [3] it was 6.05; in [4], less than 4.40; in assay [6], less than 4.40; in [10] it was less than 4.40. For the same molecule, the Activity result in [5] is “Dose-dependent effect”; in assay [9], “Dose-dependent effect”; in assay [11], 20%; in [12] it was 40%. For the same molecule, the Ratio in assay [7] was 2. In assay [8], the outcome was Active.

The values are drawn from ChEMBL document CHEMBL1151785, “Oleanolic acid and its derivatives: new inhibitor of protein tyrosine phosphatase 1B with cellular activities” (Bioorg Med Chem, 2008).
